Measurements reported in ChEMBL document CHEMBL3102711 (Eur J Med Chem, 2014).
The source made the active and inactive calls. The rule behind the calls is not given here.

How the values were obtained:
[1] = Antiproliferative activity against human MUTU-I cells after 24 hrs by Alamar blue assay; type: functional, cell-based
[2] = (§1) Antiproliferative activity against human DG75 cells after 72 hrs by Alamar blue assay; type: functional, cell-based; conditions: DG-75, 72 h
DG-75 [3] = test: as §1; type: functional, cell-based
[4] = (§2) Induction of apoptosis in human MUTU-I cells assessed as accumulation at pre-G1 phase at 10 uM after 24 hrs using propidium iodide staining by FACS analysis; type: functional
Outline: (§3)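 Cells (7.5×10^5 per 5 mL) were treated, then washed in cold PBS and fixed overnight at 4 °C in 70% ethanol. They were stained with RNase A and propidium iodide for 30 min at 37 °C in the dark. Flow cytometry counted 10,000 gated cells, and the pre-G1 fraction was scored.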

HL-60 [5] = test: Induction of apoptosis in human HL60 cells; type: functional, cell-based
MUTU-I [6] = test: (§4) Antiproliferative activity against human MUTU-I cells at 10 uM after 24 hrs by Alamar blue assay; type: functional
Outline: (§5)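 Cells were treated with a single 10 µM dose for 24 h. PBMCs came from healthy-donor blood by Ficoll density separation and were kept in IMDM with 10% FBS. Viability was read by Alamar Blue fluorescence (590 nm, ex 544 nm) against untreated cells. Three independent experiments were run, with a Student's t-test against vehicle.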

HL-60 [7] = test: Induction of apoptosis in human HL60 cells expressing p-glycoprotein; type: functional, cell-based
HL-60 [8] = test: Induction of apoptosis in human HL60 cells expressing BCRP; type: functional, cell-based
PBMC = test: Antiproliferative activity against human PBMC at 10 uM after 24 hrs by Alamar blue assay; type: cell-based; outline: as §5
MUTU-I [9] = test: Induction of apoptosis in human MUTU-I cells assessed as activation of caspase 3 and 7 at 10 uM after 8 hrs by Apotox-Glo Triplex assay; type: functional, cell-based
Outline: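 Cells were seeded at 10,000/well and treated at 10 µM for 8 h. Caspase-Glo reagent (Apotox-Glo Triplex) was added, followed by brief orbital shaking and 30 min at room temperature, then a luminescence read. Vinblastine 100 nM was the positive control, with a Student's t-test against vehicle.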

DG-75 [10] = test: Antiproliferative activity against human DG75 cells at 10 uM after 24 hrs by Alamar blue assay
MUTU-I [11] = test: as §2; type: functional; outline: as §3
[12] = as §4; type: functional; outline: as §5
[13] = Antiproliferative activity against human DG75 cells at 10 uM after 72 hrs by Alamar blue assay; type: functional, DG-75

CCOC(=O)/C=C/C12c3ccccc3C(CC1C#N)c1ccccc12 (stereo unspecified)
EC50 [1]: 45.6 µM | EC50 [2]: > 100 µM

C1=C(CN2CCCCC2)C2c3ccccc3C1c1ccccc12
EC50 [1]: 31.5 µM | EC50 [2]: 10.2 µM

O=C(O)C1C2c3ccccc3C(c3ccccc32)C1C(=O)O (stereo unspecified)
EC50 [1]: > 100 µM

N#CC1CC2c3ccccc3C1(CO)c1ccccc12 (stereo unspecified)
EC50 [1]: > 100 µM | EC50 [2]: > 100 µM

CNC(C)/C=C/c1c2ccccc2cc2ccccc12 (stereo unspecified)
EC50 [1]: 62.9 µM | EC50 [2]: > 100 µM

CCOC(=O)C1=CC2c3ccccc3C1c1ccccc12
EC50 [1]: > 100 µM | Activity (DG-75 [3]): inactive

CN(C)CC1CC2c3ccccc3C1c1ccccc12 (stereo unspecified)
EC50 [1]: > 100 µM | EC50 [2]: > 100 µM

CNC(=O)CCC12c3ccccc3C(CC1C#N)c1ccccc12 (stereo unspecified)
EC50 [1]: > 100 µM | EC50 [2]: > 100 µM

CCOC(=O)N1CCN(C(=O)/C=C/c2c3ccccc3cc3ccccc23)CC1
Activity [4]: 54.7% | EC50 [1]: 5.4 µM | Activity (HL-60 [5]): Active | Activity (MUTU-I [6]): Active | Activity (HL-60 [7]): Active | Activity (HL-60 [8]): Active | Activity (PBMC): Non-toxic | Activity (MUTU-I [9]): Active | EC50 [2]: 11.6 µM | Activity (DG-75 [10]): Active

O=[N+]([O-])c1ccc(/C=C/c2c3ccccc3cc3ccccc23)cc1
EC50 [1]: 8.8 µM | EC50 [2]: > 100 µM

CNC(=O)/C=C/c1c2ccccc2cc2ccccc12
EC50 [1]: 62.5 µM | EC50 [2]: > 100 µM

CCOC(=O)C1CC2c3ccccc3C1c1ccccc12 (stereo unspecified)
EC50 [1]: 55.4 µM | EC50 [2]: > 100 µM

CC(=O)O/N=C/C12c3ccccc3C(CC1C#N)c1ccccc12 (stereo unspecified)
EC50 [1]: 34.6 µM | EC50 [2]: > 100 µM

CCN(CC)C(=O)/C=C/c1c2ccccc2cc2ccccc12
EC50 [1]: 21.5 µM | EC50 [2]: 9.3 µM

CN(C(=O)C1CC2c3ccccc3C1(C=O)c1ccccc12)C1CCCCC1 (stereo unspecified)
EC50 [1]: 40.6 µM | Activity (HL-60 [5]): Active | Activity (HL-60 [7]): Active | Activity (HL-60 [8]): Active | EC50 [2]: > 100 µM

O=C(O)C(Cc1ccc(O)cc1)NC(=O)C1CC2c3ccccc3C1c1ccccc12 (stereo unspecified)
EC50 [1]: > 100 µM

CN(CC1=CC2c3ccccc3C1c1ccccc12)C1CCCCC1
EC50 [1]: 73.3 µM | EC50 [2]: > 100 µM

O=C(/C=C/c1c2ccccc2cc2ccccc12)N1CCCC1
EC50 [1]: 18.7 µM | EC50 [2]: 32.5 µM

CCOC(=O)CCC12c3ccccc3C(CC1C#N)c1ccccc12 (stereo unspecified)
EC50 [1]: 29.3 µM | EC50 [2]: > 100 µM

CCN(CC)C(=O)C1C2c3ccccc3C(c3ccccc32)C1C(=O)N(CC)CC (stereo unspecified)
EC50 [1]: > 100 µM

O=C(/C=C/c1c2ccccc2cc2ccccc12)N1CCCCC1
Activity [4]: 15.44% | EC50 [1]: 1.9 µM | Activity (MUTU-I [9]): Active | EC50 [2]: > 100 µM

N#C/C=C/c1c2ccccc2cc2ccccc12
EC50 [1]: 21.2 µM | EC50 [2]: > 100 µM

CC[C@]1(O)C[C@@H]2CN(CCc3c([nH]c4ccccc34)[C@@](C(=O)OC)(c3cc4c(cc3OC)N(C)[C@H]3[C@@](O)(C(=O)OC)[C@H](OC(C)=O)[C@]5(CC)C=CCN6CC[C@]43[C@@H]65)C2)C1 [VINBLASTINE]
Activity [4]: 52.89% | Activity (MUTU-I [6]): Active | Activity (PBMC): Non-toxic | Activity (DG-75 [10]): Active

COC(=O)C(CC(C)C)NC(=O)C1CC2c3ccccc3C1c1ccccc12 (stereo unspecified)
EC50 [1]: > 100 µM

N#CC1CC2c3ccccc3C1(COC(=O)c1ccccc1)c1ccccc12 (stereo unspecified)
EC50 [1]: 24.5 µM | EC50 [2]: > 100 µM

CCOC(=O)C1C2c3ccccc3C(c3ccccc32)C1C(=O)OCC (stereo unspecified)
EC50 [1]: 89.4 µM | EC50 [2]: > 100 µM

COC(=O)C1=C(C(=O)OC)C2c3ccccc3C1c1ccccc12
EC50 [1]: > 100 µM | Activity (DG-75 [3]): inactive

CN(CC1CC2c3ccccc3C1c1ccccc12)C1CCCCC1 (stereo unspecified)
EC50 [1]: 23 µM | Activity (HL-60 [5]): inactive | Activity (HL-60 [7]): inactive | Activity (HL-60 [8]): inactive | EC50 [2]: 35.5 µM

CCN(CC)CC1C2c3ccccc3C(c3ccccc32)C1CN(CC)CC (stereo unspecified)
EC50 [1]: 65 µM | EC50 [2]: 51.8 µM

CN(C)C(=O)/C=C/c1c2ccccc2cc2ccccc12
EC50 [1]: 24.9 µM | EC50 [2]: > 100 µM

c1ccc2c(c1)C1CC(CN3CCCCC3)C2c2ccccc21 (stereo unspecified)
EC50 [1]: 65.6 µM | EC50 [2]: 69.9 µM

CCNCC1CC2c3ccccc3C1c1ccccc12 (stereo unspecified)
EC50 [1]: > 100 µM | EC50 [2]: > 100 µM

N#CC1CC2c3ccccc3C1(C=O)c1ccccc12 (stereo unspecified)
EC50 [1]: 31.7 µM | EC50 [2]: > 100 µM

CC(C)CC(NC(=O)C1CC2c3ccccc3C1c1ccccc12)C(=O)O (stereo unspecified)
EC50 [1]: > 100 µM

O=C(O)C1CC2c3ccccc3C1c1ccccc12 (stereo unspecified)
EC50 [1]: > 100 µM

c1ccc2c(c1)C1CC(CN3CCOCC3)C2c2ccccc21 (stereo unspecified)
EC50 [1]: 23.5 µM | EC50 [2]: 8.8 µM

O=[N+]([O-])/C=C/c1c2ccccc2cc2ccccc12
Activity [4]: 31.43% | EC50 [1]: 3 µM | Activity (HL-60 [5]): Active | Activity (HL-60 [7]): Active | Activity (HL-60 [8]): Active | Activity (PBMC): Toxic | Activity (MUTU-I [9]): Active | EC50 [2]: 1.5 µM

CNC(=O)/C=C/C12c3ccccc3C(CC1C#N)c1ccccc12 (stereo unspecified)
EC50 [1]: > 100 µM | EC50 [2]: > 100 µM

CC(=O)OCC12c3ccccc3C(CC1C#N)c1ccccc12 (stereo unspecified)
EC50 [1]: 12.8 µM | EC50 [2]: > 100 µM

CN1CCN(C(=O)/C=C/c2c3ccccc3cc3ccccc23)CC1
Activity (MUTU-I [11]): inactive | EC50 [1]: 7.6 µM | Activity (HL-60 [5]): inactive | Activity (HL-60 [7]): inactive | Activity (HL-60 [8]): inactive | Activity (PBMC): Non-toxic | Activity (MUTU-I [9]): inactive | EC50 [2]: 62.1 µM

c1ccc(NCC2CC3c4ccccc4C2c2ccccc23)cc1 (stereo unspecified)
EC50 [1]: > 100 µM | EC50 [2]: > 100 µM

N#CC1CC2c3ccccc3C1(/C=N/OC(=O)c1ccccc1)c1ccccc12 (stereo unspecified)
EC50 [1]: 80.5 µM | EC50 [2]: 95.3 µM

Cc1ccc(N2CCN(C(=O)/C=C/c3c4ccccc4cc4ccccc34)CC2)cc1
EC50 [1]: 38.5 µM | EC50 [2]: > 100 µM

N#CC1CC2c3ccccc3C1(/C=N/O)c1ccccc12 (stereo unspecified)
EC50 [1]: 20.4 µM | EC50 [2]: > 100 µM

Clc1ccc(COC(Cn2ccnc2)c2ccc(Cl)cc2Cl)c(Cl)c1 (stereo unspecified) [MICONAZOLE]
Activity [12]: >90% | Activity [13]: >90%

Clc1ccc(N2CCN(CC3CC4c5ccccc5C3c3ccccc34)CC2)cc1 (stereo unspecified)
EC50 [1]: > 100 µM | EC50 [2]: > 100 µM

CC(=O)/C=C/c1c2ccccc2cc2ccccc12
EC50 [1]: 21.8 µM | EC50 [2]: 7.6 µM

CN1CCN(C(=O)C2CC3c4ccccc4C2c2ccccc23)CC1 (stereo unspecified)
EC50 [1]: > 100 µM

CCN(CC)C(=O)O/N=C/C12c3ccccc3C(CC1C#N)c1ccccc12 (stereo unspecified)
Activity (MUTU-I [11]): inactive | EC50 [1]: 28.4 µM | Activity (HL-60 [5]): inactive | Activity (HL-60 [7]): inactive | Activity (HL-60 [8]): inactive | Activity (PBMC): Non-toxic | Activity (MUTU-I [9]): inactive | EC50 [2]: 3.1 µM

N#C/C=C/C12c3ccccc3C(CC1C#N)c1ccccc12 (stereo unspecified)
EC50 [1]: > 100 µM | EC50 [2]: > 100 µM

COC(=O)C(Cc1ccc(O)cc1)NC(=O)C1CC2c3ccccc3C1c1ccccc12 (stereo unspecified)
EC50 [1]: 63 µM | EC50 [2]: 54.6 µM

CNCC12c3ccccc3C(CC1C#N)c1ccccc12 (stereo unspecified)
EC50 [1]: > 100 µM | EC50 [2]: > 100 µM

CN(C)C(=O)C1C2c3ccccc3C(c3ccccc32)C1C(=O)N(C)C (stereo unspecified)
EC50 [1]: > 100 µM

CCOC(=O)/C=C/c1c2ccccc2cc2ccccc12
EC50 [1]: 27.1 µM | EC50 [2]: > 100 µM
